Published values pooled from the literature.
Compare with care: the assays were run in different laboratories.
Target: Inhibitor of nuclear factor kappa-B kinase subunit beta (IKBKB, Homo sapiens, UniProt O14920)

Compound	assay	setting	quantity	value
Cn1c2c(c3ccc(Cl)c(Cl)c31)C(C#N)C(C)(C)NC2=O (stereo not shown)	thermal stability, DSF	10 µM	ΔTm	-0.4 °C
CCS(=O)(=O)c1cc2cc(C[C@@](O)(CC(C)(C)c3ccc(F)cc3C(N)=O)C(F)(F)F)[nH]c2cn1	cell-free assay, competition with immobilised ligand	1 µM	remaining binding	83%
N#CC1c2c([nH]c3c(Cl)c(Cl)ccc23)C(=O)NC12CCCCC2 (racemic)	thermal stability, DSF	10 µM	ΔTm	0.6 °C
CCN(CC)c1ccc(C2=NNC(=O)CC2C)cc1[N+](=O)[O-] (stereo not shown)	enzyme activity, inhibitor	10 µM	remaining activity	97%
COc1ccc2c(c1)O[C@@H](c1ccc(OC)c(OC)c1)C[C@H]2NC(=O)C1(c2ccc3c(c2)OC(F)(F)O3)CC1	cell-free assay, competition with immobilised ligand	1 µM	remaining binding	95%
COc1cc2ncnc(Nc3ccc(F)c(Cl)c3)c2cc1OCCCN1CCOCC1	cell-free assay	0.5 µM	remaining signal	86.5%
Cc1ccc(NC(=O)c2ccc(C)c(C(F)(F)F)c2)cc1C#Cc1nn(C2CCC(O)CC2)c2ncnc(N)c12 (stereo not shown)	cell-free assay	10 µM	remaining signal	33%
COc1cc(/C=C/C(=O)CC(=O)/C=C/c2ccc(O)c(OC)c2)ccc1O	enzyme activity, inhibitor	1 µM	activity vs control	69%
CN1CCC2(CC1)NC(=O)c1c(c3ccc(Cl)c(Cl)c3n1C)C2C#N (racemic)	thermal stability, DSF	10 µM	ΔTm	-0.2 °C
COc1cc(Cl)c(C(=O)N[C@@H](CN[C@H]2CC[C@@H](N)CC2)Cc2ccc(C#N)cc2)cc1-c1ccc(CN[C@H](C)c2ccc(C)cc2)o1	enzyme activity, inhibitor	1 µM	remaining activity	88%
CCCCN(CCCC)C(=O)CN1C[C@@H](c2cc(OC)c3c(c2)OCO3)[C@H](C(=O)O)[C@H]1CC(C)(C)CCC	cell-free assay, competition with immobilised ligand	1 µM	remaining binding	100%
CS(=O)(=O)Nc1cccc(-c2csc(NC(=O)CSc3nc4nccnc4c(=O)n3CCc3ccccc3)n2)c1	enzyme activity, inhibitor	10 µM	inhibition	4%
O=C(Nc1cnn(-c2csc(C(=O)NC3COC3)c2)c1)Nc1c(F)cccc1Cl	enzyme activity, inhibitor	5 µM	remaining activity	94.7%
O=C1Nc2ccc(Cl)cc2C1=Cc1cc(Cl)c(O)c(Cl)c1	cell-free assay	0.5 µM	remaining signal	93.6%
Cc1cc(NC(=O)c2cccc3cc(-c4cccc5[nH]nc(N)c45)ccc23)ccc1F	enzyme activity, inhibitor	0.1 µM	activity vs control	106%
FC(F)c1nc2ccccc2n1-c1nc(N2CCOCC2)nc(N2CCOCC2)n1	enzyme activity, inhibitor	10 µM	remaining activity	94%
FC(F)(F)Oc1cccc(-c2cnc3ccc(-c4ccncc4)nn23)c1	enzyme activity, inhibitor, radiometric	5 µM	activity vs control	84%
CCC(=O)N[C@@H]1CC[C@H](C(=O)N(C)c2ccc(-c3nc4ccccc4o3)cc2)C1	cell-free assay, competition with immobilised ligand	1 µM	remaining binding	100%
Cc1ccc(Nc2nccc(N(C)c3ccc4c(C)n(C)nc4c3)n2)cc1S(N)(=O)=O	enzyme activity, inhibitor	10 µM	inhibition	17%
NS(=O)(=O)c1cc(NC(=O)Cc2ccccc2)ccc1Oc1cccc(Cl)c1	cell-free assay, competition with immobilised ligand	1 µM	remaining binding	91%

Compound	assay	setting	quantity	value
Cn1c2c(Cl)c(Cl)ccc2c2cc(N)[nH]c(=O)c21	thermal stability, DSF	10 µM	ΔTm	-0.6 °C
O=C1NC(=O)c2cc(Nc3ccc(F)cc3)c(Nc3ccc(F)cc3)cc21	cell-free assay	0.5 µM	remaining signal	95.6%
COc1cc(Nc2cnc(C#N)c(O[C@H](C)CN(C)C)n2)ncc1-c1cnn(C)c1	enzyme activity, inhibitor, radiometric	1 µM	remaining activity	96%
CCCS(=O)(=O)Nc1ccc(F)c(C(=O)c2c[nH]c3ncc(-c4ccc(Cl)cc4)cc23)c1F	enzyme activity, inhibitor	1 µM	inhibition	< 10%
C=CC(=O)Nc1cc(Nc2nccc(Nc3cc(Cl)c(F)cc3C(C)(C)O)n2)c(OC)cc1N1CC[C@@H](N(C)C)C1	enzyme activity, inhibitor	1 µM	inhibition	-5%
CCC1(CC)NC(=O)c2c(c3ccc(Cl)c(Cl)c3n2C)C1C#N (stereo not shown)	thermal stability, DSF	10 µM	ΔTm	0.1 °C
Oc1cccc(-c2nc(N3CCOCC3)c3oc4ncccc4c3n2)c1	enzyme activity, inhibitor	10 µM	remaining activity	74%
CNC(=O)c1cc(Oc2ccc(NC(=O)Nc3ccc(Cl)c(C(F)(F)F)c3)cc2)ccn1	enzyme activity, inhibitor	10 µM	inhibition	-26%
Nc1ncnc2occ(-c3ccc(NC(=O)Nc4cc(C(F)(F)F)ccc4F)cc3)c12	enzyme activity, inhibitor	20 µM	remaining activity	0.55%
CN(C)C1CCN(CC#Cc2nn(C3CCCC3)c3nc(NCc4ccccc4)ncc23)C1 (stereo not shown)	enzyme activity, inhibitor, FRET	1 µM	inhibition	1%
CCOCCn1cc(C(=O)Nc2ccc(-n3nc(-c4cccnc4)cc3C(F)(F)F)cn2)ccc1=O	cell-free assay, competition with immobilised ligand	1 µM	remaining binding	100%
Clc1ccc(Nc2nnc(Cc3ccncc3)c3ccccc23)cc1	cell-free assay	0.5 µM	remaining signal	85.6%
COc1cc2ncnc(Nc3ccc(Oc4ccccc4)cc3C)c2cc1OC	enzyme activity, inhibitor	1 µM	inhibition	1%
Nc1nc(NC2CCCCC2)sc1C(=O)c1ccccc1	enzyme activity, inhibitor	10 µM	remaining activity	70%
NS(=O)(=O)c1cc(NC(=O)C2(c3ccccc3Cl)CC2)ccc1Oc1cccc(Cl)c1	cell-free assay, competition with immobilised ligand	1 µM	remaining binding	70%
CCN(CC)CCNC(=O)c1c(C)[nH]c(/C=C2\C(=O)Nc3ccc(Cl)cc32)c1C	enzyme activity, inhibitor	0.5 µM	remaining activity	101%
CN(c1ccnc(CNc2nc(Nc3ccc4c(c3)CC(=O)N4)ncc2C(F)(F)F)n1)S(C)(=O)=O	cell-free assay, competition with immobilised ligand	1 µM	remaining binding	78%
CC(C)(C)c1nc(-c2cccc(NS(=O)(=O)c3c(F)cccc3F)c2F)c(-c2ccnc(N)n2)s1	enzyme activity, inhibitor, radiometric	1 µM	remaining activity	94%
COc1cccc2c(NCc3ccccc3)nc(-n3c(N)nc4ccccc43)nc12	target engagement in cells, inhibitor, chemoproteomics	20 mM	inhibition	-13.4%
CCN(CC)CCNC(=O)c1c(C)[nH]c(/C=C2\C(=O)Nc3ccc(F)cc32)c1C	enzyme activity, inhibitor	10 µM	inhibition	9%
